Experimental data reported in ChEMBL document CHEMBL4513216, “Probing the Open Global Health Chemical Diversity Library for Multistage-Active Starting Points for Next-Generation Antimalarials” (ACS Infect Dis, 2020).

test: Toxicity liver stage against HepG2, at 10uM; type: cell-based; design: test concentration 10 uM, cell line HepG2-A16-CD81EGFP; settings: human, HepG2-A16-CD81EGFP cells; read-out: INHIBITION
In short: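 Uninfected HepG2-A16-CD81EGFP cells, 3 × 10^3 per well, 1536-well, plated on prespotted compound at 10 μM final, parasite-free screening media added to match infected plates; puromycin 10 μM positive, DMSO 0.5% negative; run in parallel with 48 h PbLuc assay at 37 °C, 5% CO2; viability by CellTiter-Glo luminescence, normalized to controls.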

First: COc1ccc(Cl)cc1-c1nc(N)nc(N(C)C)n1
Second: CC(C)c1nn(C)c(Cl)c1CNCc1ccc(N(C)C)nc1
The cytotoxicity at 10 µM of the first is higher: -4.01% for the first, -13.6% for the second.

First: CC1CCCN(Cc2coc(-c3cccc(F)c3)n2)C1 (configuration not stated)
Second: O=C(Cc1cccc(F)c1)NC1CCCc2cn[nH]c21 (configuration not stated)
The cytotoxicity at 10 µM of the first is lower: -16.7% for the first, 16.5% for the second.

Going from `CC(=O)Nc1ccc(C(=O)NCCCn2cccc2)cc1` to `O=C(NCC1CCS(=O)(=O)C1)c1ccc(NC(=O)c2ccco2)cc1` (configuration not stated), the cytotoxicity at 10 µM rises from -2.66% to 3.25%.

Compared with `COC1(CNC(=O)NCc2ccccc2)CCSC1` (configuration not stated), `COc1ccccc1NCC(=O)NCc1ccc(-c2ccn[nH]2)cc1` is higher in cytotoxicity at 10 µM: -2.42% for the first, -1.99% for the second.

Compared with `O=S(=O)(NCCn1ccc(-c2cccs2)n1)C1CC1`, `CCc1ccc(CN2CCC(CNS(=O)(=O)C3CC3)C2)nc1` (configuration not stated) is lower in cytotoxicity at 10 µM: -0.297% for the first, -4.69% for the second.

Going from `CC(C)CN1C[C@@H]2CN(S(=O)(=O)c3cccs3)C[C@@H]2C1=O` to `COc1ccc(CC(=O)N2C[C@H]3CN(Cc4ccccn4)C[C@H]3C2)cc1`, the cytotoxicity at 10 µM falls from 4.09% to 3.5%.

Compared with `COCCN1C(=O)CCC12CCCN(C(=O)NC(C)C)CC2` (configuration not stated), `CCOCC1COCCC12CCN(C(=O)CS(C)(=O)=O)CC2` (configuration not stated) is lower in cytotoxicity at 10 µM: 1.32% for the first, -1.99% for the second.

Going from `Cc1ccc(CN2C[C@H]3C[C@H](C(=O)NCC4CC4)N(C)[C@H]3C2)o1` to `COCC1CN(Cc2ccc(OC)cc2)Cc2nnn(CC3CC3)c21` (configuration not stated), the cytotoxicity at 10 µM rises from -3.13% to -2.47%.

Compared with `c1cnc(NCc2noc3c2CN(C2CCOC2)CC3)nc1` (configuration not stated), `Cc1nc(Nc2ncccn2)cc(C2CCCN2Cc2ncc[nH]2)n1` (configuration not stated) is lower in cytotoxicity at 10 µM: -3.71% for the first, -15.3% for the second.

Compared with `O=C(CSC1CCc2ccccc2NC1=O)NCCc1ccco1` (configuration not stated), `Cc1occc1C(=O)N1CC[C@@H](N2CCOCC2)[C@@H]1Cc1ccccc1` is higher in cytotoxicity at 10 µM: -13% for the first, -4.09% for the second.

Going from `CC(C)(C)NC(=O)COc1ccc(CNCCOc2ccccn2)cc1` to `COc1ccc(CNC(C)c2ccc3[nH]c(=O)[nH]c3c2)cc1` (configuration not stated), the cytotoxicity at 10 µM falls from -3.76% to -5.04%.

Going from `O=C1CN([C@@H]2CC[C@@H](NS(=O)(=O)c3ccccc3F)[C@H]2O)CCN1` to `Cc1ccc(CN2CCc3[nH]nc(C(=O)N4CCNC(=O)C4)c3C2)s1`, the cytotoxicity at 10 µM rises from 1.06% to 12%.

Going from `CCc1cc(O)n2nc(C3CCCN3C(=O)c3ccccn3)cc2n1` (configuration not stated) to `O=C(NCc1cccnc1N1CCCC(O)C1)c1ccc2[nH]nnc2c1` (configuration not stated), the cytotoxicity at 10 µM rises from -0.805% to 11.4%.

Going from `Nc1nc(C2CCN(C(=O)c3cnco3)CC2)cs1` to `NC(=O)C1CCN(C(=O)c2ccccc2OCc2ccncc2)CC1`, the cytotoxicity at 10 µM rises from -3% to 1.02%.

Going from `Cc1ncsc1CN1C[C@@H](O)[C@](O)(CNC(=O)c2ccccn2)C1` to `c1ccc(N2CC3(CCN(Cc4cccnc4)C3)C2)nc1`, the cytotoxicity at 10 µM rises from -0.973% to 1.11%.

First: Cc1cc(C(=O)NC(C)Cc2cccc(Cl)c2)n(C)n1 (configuration not stated)
Second: CCCc1nccn1-c1cccc(C(C)O)c1 (configuration not stated)
The cytotoxicity at 10 µM of the first is higher: 10.9% for the first, 5.82% for the second.

Going from `O=C(CNC(=O)C1(c2ccc(F)cc2F)CCC1)Nc1cccnc1` to `COC(=O)CN(C(=O)c1ccco1)c1cccc(F)c1`, the cytotoxicity at 10 µM rises from -5.82% to -4.81%.

Compared with `CC(c1nc(C2CC2)no1)N1CCN(CCn2ccccc2=O)CC1` (configuration not stated), `CC(O)CN1CCN(Cc2nnc(C3CC3)o2)CC1` (configuration not stated) is lower in cytotoxicity at 10 µM: 25.8% for the first, -10% for the second.

First: N#CCSCC(=O)NCC1CCCCC1
Second: COC[C@@]12CCC[C@@H]1CN(C(=O)N1CCCC1)C2
The cytotoxicity at 10 µM of the first is higher: 8.32% for the first, 7.9% for the second.

Going from `CCS(=O)(=O)CCSc1ccc(Cl)cc1` to `CS(=O)(=O)NCc1ccc(NC(=O)CC2=CCCCC2)cc1`, the cytotoxicity at 10 µM falls from -1.13% to -2.48%.

Compared with `CCCN(CC(=O)N(C)C)C(=O)c1ccc(-c2nc(C)cs2)cc1`, `CN(C)c1ccccc1C(=O)N1CCCC(c2ccc(C(=O)O)cc2)C1` (configuration not stated) is higher in cytotoxicity at 10 µM: -15.7% for the first, 16.2% for the second.

Going from `Cn1c(NCCC(=O)N2CCCC2)c(C#N)c(=O)n(C)c1=O` to `Cc1nc2c(cc1C(=O)Nc1ccccc1Cl)c(=O)n(C)c(=O)n2C`, the cytotoxicity at 10 µM rises from -9.28% to -5.06%.

First: CCCN(C(=O)CN1CCn2c(nnc2C2CC2)C1)C1=CCCCC1
Second: Cc1nnc2n1CCN(C(=O)c1cc(Br)c(Cl)[nH]1)C2
The cytotoxicity at 10 µM of the first is higher: 6.19% for the first, -12.7% for the second.

Compared with `CC(C)NC(=O)Nc1ccccc1CN1CCOCC1`, `O=C(Nc1ccccc1C(=O)N1CCCC1)NC1CCOCC1` is lower in cytotoxicity at 10 µM: 4.89% for the first, -3.27% for the second.

Going from `O=C(Nc1ccnc(OC2CCOC2)c1)c1cccs1` (configuration not stated) to `Cn1nccc1NC(=O)CN1CCc2sccc2C1`, the cytotoxicity at 10 µM falls from 5.42% to 1.09%.

Going from `Cc1nn(CC(O)CN2CCc3ccccc3C2)c(=O)c2ccccc12` (configuration not stated) to `OCCCN1CCc2[nH]nc(C(c3ccccc3)c3ccccc3)c2C1`, the cytotoxicity at 10 µM falls from 11.1% to -0.869%.

First: CC(NC(=O)NCc1cscn1)c1ccc(N2CCOCC2)cc1 (configuration not stated)
Second: Cn1ccc2c(-c3cc(N)nc(N4CCOCC4)n3)ccnc21
The cytotoxicity at 10 µM of the first is higher: -0.736% for the first, -3.67% for the second.

First: COc1cc(S(=O)(=O)Nc2cn[nH]c2)ccc1Br
Second: Cc1cccc(NS(=O)(=O)c2cnn(C)c2)c1C#N
The cytotoxicity at 10 µM of the first is lower: -1.47% for the first, -0.655% for the second.

Going from `COCc1nc(CNc2cccc(-c3csc(C)n3)c2)cs1` to `COc1ccc(C)cc1CNCc1ccc(-n2nc(C)cc2C)nc1`, the cytotoxicity at 10 µM falls from 1.98% to 0.813%.

Going from `CN(CC(F)(F)F)C(=O)CNC(=O)N1CCCC(C(F)(F)F)C1` (configuration not stated) to `CCn1nc(C)c(CCNC(=O)C2CCCN(CC(N)=O)C2)c1C` (configuration not stated), the cytotoxicity at 10 µM falls from 0.601% to -11.8%.

Compared with `CN1CCN(C(=O)C2CC=CC2)c2ccccc21`, `Cc1n[nH]c(CN2CCN(Cc3ccccc3)[C@@H]3CS(=O)(=O)C[C@@H]32)n1` is lower in cytotoxicity at 10 µM: 14.9% for the first, -7.42% for the second.

First: Cc1ccc(C2CSCCN2C(=O)C2=CCCC2)o1 (configuration not stated)
Second: N#Cc1cccc(N2CCCC3(CCC(=O)N(C4CCCC4)C3)C2)n1 (configuration not stated)
The cytotoxicity at 10 µM of the first is lower: -6.12% for the first, -0.0436% for the second.

First: Cn1cc(-c2csc(CN3CCOCC3)n2)cn1
Second: Cc1nsc(NC(=O)NC2(CN3CCOCC3)CCCCC2)n1
The cytotoxicity at 10 µM of the first is lower: -11.4% for the first, -3.82% for the second.

First: COCCC(=O)N1CC[C@@H]2O[C@@H](C)C[C@H]2C1
Second: CCc1nccn1C1CCCN(C(=O)c2csc(COC)n2)C1 (configuration not stated)
The cytotoxicity at 10 µM of the first is higher: -2.78% for the first, -8.11% for the second.

Compared with `CCN(C)c1ncnc2c1CCN(Cc1ccoc1)CC2`, `CCOC1COC2(CCN(Cc3cccnc3OC)CC2)C1` (configuration not stated) is lower in cytotoxicity at 10 µM: -0.439% for the first, -2.47% for the second.

Compared with `O=c1[nH]c(-c2ccncc2)ncc1-c1ccnc(N2CCOCC2)n1`, `c1ccc(Cc2noc(-c3ccc(NCC4CCCOC4)nc3)n2)cc1` (configuration not stated) is higher in cytotoxicity at 10 µM: -1.2% for the first, -1.05% for the second.

First: COc1ccc2nc(CNC(=O)C3CC4(CCNCC4)CN3C)[nH]c2c1 (configuration not stated)
Second: CC[C@@H]1N(Cc2ccncc2)CCC[C@]12CCC(=O)N2C
The cytotoxicity at 10 µM of the first is lower: 0.488% for the first, 10.5% for the second.

Compared with `Cc1ccc2nc(C)c(C)c(C(=O)N3CCN(c4nccs4)CC3)c2c1`, `Cc1ccc(NC(=O)C2=CN=S=N2)cc1` is lower in cytotoxicity at 10 µM: 3.96% for the first, 3.51% for the second.

Compared with `CN(C)S(=O)(=O)N1CC[C@]2(O)CCN(Cc3cccc(F)c3)C[C@@H]2C1`, `CCCc1cc(C(=O)N2C[C@@H](C)[C@](O)(C3CCC3)C2)[nH]n1` is higher in cytotoxicity at 10 µM: -5.16% for the first, 10.1% for the second.

First: CN(C)CC(C)(C)Cn1cnc(-c2ccccc2)c1-c1ncc[nH]1
Second: COc1cc(CN(CCCN(C)C)Cc2ccccn2)cc2c1OCO2
The cytotoxicity at 10 µM of the first is higher: 9.21% for the first, 1.44% for the second.

First: Cc1ccc(C(=O)NCCC(C)C)cc1NS(C)(=O)=O
Second: CC(C)CN1CCC(N2CCC(C(=O)N(C)C)CC2)CC1
The cytotoxicity at 10 µM of the first is lower: 10.9% for the first, 16.9% for the second.
